# GRK2 aptamer HTS: human GRK2 inhibition via aptamer displacement | P25098 | bead flow cytometry, FAM-aptamer displacement from GRK2 | inhibition of aptamer binding, % at 10 µM | 330,000 compounds, 0.59% hits | AID 488847;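 active = inhibition of aptamer binding above 40%, roughly 3 SD of noise, on plates passing a quality check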;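 also: median bead fluorescence of bound FAM aptamer so fluorescent compounds give negative values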
# DDE Tn6 FP inh: disrupts Tn6 cyclic peptide binding to fibrin D-Dimer-E complex. AID 720509. 370,000 compounds, 0.21% hits. Fibrin DD(E) TRITC-Tn6 fluorescence polarization displacement. inhibition, % at 8.3 µM. P02675;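 active = inhibition above a per-campaign cutoff: mean of compounds within control limits plus 3 SD, cut at about 15% in these data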;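 also: 0% = median of all compound wells on the plate and 100% = blocking peptide control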
# Target sequence (P02675 whole entry, looked up): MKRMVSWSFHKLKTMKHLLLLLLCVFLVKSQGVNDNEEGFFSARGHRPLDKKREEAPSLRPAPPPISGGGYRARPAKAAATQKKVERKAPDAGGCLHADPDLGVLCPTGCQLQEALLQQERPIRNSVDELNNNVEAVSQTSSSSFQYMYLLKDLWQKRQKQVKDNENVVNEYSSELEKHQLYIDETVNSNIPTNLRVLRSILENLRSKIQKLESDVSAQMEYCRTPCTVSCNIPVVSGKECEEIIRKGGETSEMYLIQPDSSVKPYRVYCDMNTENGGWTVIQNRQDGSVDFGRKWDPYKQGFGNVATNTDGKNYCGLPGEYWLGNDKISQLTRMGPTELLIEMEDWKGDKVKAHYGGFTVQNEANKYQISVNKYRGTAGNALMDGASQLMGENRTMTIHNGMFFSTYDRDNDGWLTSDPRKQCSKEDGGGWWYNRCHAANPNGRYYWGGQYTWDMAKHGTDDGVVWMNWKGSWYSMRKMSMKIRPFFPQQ
# DDE Tn7 FP inh: DD(E)-Tn7 binding inhibition, primary FP screen; AID 720508; FP displacement of FITC-Tn7 peptide from fibrin DD(E); 0% = median of compound wells per plate; inhibition, % at 8.3 µM; P02675; 370,000 compounds, 0.13% hits;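 active = inhibition above the mean of compounds falling within the control limits plus 3 SD of them, cut at about 14% in these data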;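 also: 0% = plate median of compound wells and 100% = 10 µM Aha-Tn7 peptide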
#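 assay system = human clot-derived fibrin DD(E) complex | quantity = Fibrin-DD(E) at 2 µM final | timing = 10 min preincubation, 3 h with tracer, room temperature | signal = fluorescence polarization | measure = percent inhibition | benchmarks = high control wells with 10 µM unlabelled Aha-Tn7 peptide (full inhibition) | replicates = singlicate testing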
# CAL PDZ FP-1: blocks peptide binding to human CAL PDZ domain; purified CAL PDZ, TMR-peptide fluorescence polarization, 1 h; inhibition, % at 20 µM; 330,000 compounds, 0.02% hits; AID 504414;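 active = highest replicate inhibition of at least 40%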;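 also: plate controls were DMSO neutral control wells for no effect and unlabeled competitor peptide control wells for full effect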
#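 Test system: tagged CAL PDZ domain / Buffer or medium: sodium phosphate/NaCl buffer pH 7.4 with TCEP, IgG, Thesit / Reagent: TMR-labelled reporter peptide T*-PRC34 bound in PDZ groove / Compound dosing: single point, 20 µM / Schedule: 1 h incubation at room temperature before polarization reading / Technique: fluorescence polarization (mP) / Benchmarks: unlabelled peptide, DMSO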
# CAL PDZ FP-2: CAL PDZ (human) peptide binding inhibition; Q9HD26; purified CAL PDZ, TMR-peptide fluorescence polarization, 1 h; inhibition, % at 24.9 µM; 300,000 compounds, 0.92% hits; AID 602252;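 active = mean inhibition of at least 30% with at least half of replicates also reaching 30%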;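 also: 0% = DMSO neutral control and 100% = excess unlabeled competitor peptide PRC23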
# ARNT-TACC3 inh: disruptors of human ARNT/TACC3 interaction; Q9Y6A5; AlphaScreen His-ARNT PAS-B/GST-TACC3 binding, luminescence; TACC3 fragment carries E629A point mutation; inhibition, % at 9.99 µM; 390,000 compounds, 0.66% hits; AID 623870;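 active = mean inhibition of replicates at least 50% and at least half of replicates each reaching 50%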;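 also: 0% = complete ARNT plus TACC3 wells and 100% = ARNT alone without TACC3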
# Tn6 DDE ctr: DD(E)-Tn6 binding inhibition, counter-screen; shares compounds with DDE Tn6 FP inh; Fibrin DD(E), TRITC-Tn6 fluorescence polarization displacement; 0% = median of compound wells, not DMSO; inhibition, % at 8.3 µM; 680 compounds, 2% hits;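 active = inhibition above the mean of test compounds lying between the control limits plus 3 SD of those, cut at about 14% in these data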;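 also: 0% = median of compound wells and 100% = wells with Aha-Tn7 blocking peptide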
# Tn6 DDE conf: DD(E)-Tn6 binding inhibition, FP confirmation. FP displacement of TRITC-Tn6 peptide from DD(E); 0% = per-plate median of test wells. shares compounds with DDE Tn6 FP inh. inhibition, % at 8.3 µM. 680 compounds, 10% hits;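 active = inhibition above the mean of compounds lying within the control limits plus 3 SD, cut at about 16% in these data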;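 also: 100% = high control wells holding a competing inhibitor peptide at 10 µM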
# * marks the source's active call; other numbers are inactive results; nt = no result shown. Rows were chosen to be rich in hits. Some 1.8% of all compounds tested hit in one or more screens of this group.
SMILES,GRK2 aptamer HTS,DDE Tn6 FP inh,DDE Tn7 FP inh,CAL PDZ FP-1,CAL PDZ FP-2,ARNT-TACC3 inh,Tn6 DDE ctr,Tn6 DDE conf
Cc1cc(C(F)(F)F)nc(SCC(=O)Nc2ccccc2)n1,0,-10,-3,-1,-1,0,nt,nt
O=C(CN(Cc1ccco1)S(=O)(=O)c1ccccc1)N/N=C/c1cccc(O)c1,2,16*,5,0,-3,15,-5,-9
CCCN1C[C@H](C)[C@H](OC)CN(C)C(=O)c2cc(NC(=O)c3ccccc3F)ccc2OC[C@@H]1C,nt,nt,nt,nt,nt,-16,nt,nt
Cc1cc2nc3s/c(=C/c4ccc(-c5ccccc5C(=O)O)o4)c(=O)n3c2cc1C,4,-5,-5,-3,0,-1,nt,nt
Cc1cc2cc(CNC(=O)c3cccc([N+](=O)[O-])c3)ccc2n1C,0,53*,6,1,nt,9,-3,-7
CN(Cc1ccccc1)Cc1c[nH]c2ccccc12,0,17*,6,-2,1,0,-2,-17
C[C@@H](CN=[N+]=[N-])CN1CC[C@H](C(C)(C)C)CCC1=O,3,-2,-5,-1,6,1,nt,nt
CCCc1c(C(=O)N/N=C(\C)c2ccccn2)nnn1-c1nonc1N,nt,-1,-7,nt,nt,nt,nt,nt
CCn1c(=S)[nH]c2ccccc21,0,16*,-1,nt,4,4,-5,-15
Oc1cc2c(cc1O)C1c3ccc(O)c(O)c3OCC1(O)C2 (stereo not drawn),0,33*,-4,0,0,10,-4,21*
Cc1ccc(C(=O)N2CCCC(C(F)(F)F)C2)cc1S(=O)(=O)N1CCCCC1 (stereo not drawn),1,16*,-4,-2,0,-1,2,-8
Cc1c(C(=O)NCc2ccc3c(c2)cc(C)n3C)cccc1[N+](=O)[O-],1,24*,2,-2,nt,-3,-4,-7
O=C(C1CCCCC1)N1CCN(c2ccccc2F)CC1,3,42*,6,-4,-4,-7,5,4
Cc1ccc(C2NC(=O)c3c(sc4c3CCN(C)C4)N2)s1 (stereo not drawn),5,18*,-3,-3,-3,2,11,6
CN1C(=O)C(C)(C)c2cc(S(=O)(=O)NCC3CCC(C(=O)NCc4ccccc4)CC3)ccc21 (stereo not drawn),2,2,-2,-1,nt,8,nt,nt
OCCN1CCN(CCOc2cccc(Cl)c2)CC1,0,17*,-7,0,-2,-3,0,-4
CCCN1[C@@H]2c3ccc(C4=CCCCC4)c(=O)n3C[C@H]1[C@H](CO)[C@H]2C(=O)N1CCc2ccccc2C1,nt,nt,nt,nt,nt,2,nt,nt
Cc1c(C(=O)c2no[n+]([O-])c2C(=O)c2cnn(C)c2C)cnn1C,0,16*,-12,-1,-4,-9,-11,2
COc1ccccc1N1CCN(CC(=O)Nc2cccc(F)c2)CC1,2,2,2,0,-3,0,nt,nt
Cc1ccc(NC(=O)Cc2nc(CCl)cs2)cc1,4,15*,4,2,-3,-10,3,1
Cc1ccc(-c2cc(C(=O)NN=Cc3cccc(OCc4ccccc4)c3)[nH]n2)cc1C,nt,20*,-6,nt,nt,nt,8,16*
Cc1ccc(C2NC(=O)c3c(sc4c3CCN(C)C4)N2)o1 (stereo not drawn),3,5,11,-2,-2,4,nt,nt
CC(C)C#Cc1ccc2c(c1)O[C@@H](CN(C)C(=O)c1ccccn1)[C@H](C)CN([C@@H](C)CO)S2(=O)=O,nt,nt,nt,nt,nt,4,nt,nt
CC1(C(=O)NS(=O)(=O)c2cccs2)CCN1C(=O)CCc1ccc(Cl)cc1Cl (stereo not drawn),nt,17*,3,nt,nt,nt,5,4
O=C(Nc1ccc2nn(-c3ccccc3)nc2c1)c1ccc(Br)o1,0,17*,3,-1,-9,-1,1,-3
Cc1ccc(NC(=O)N2CCCCCC2)c(C)c1,0,-8,-6,-4,-7,-3,nt,nt
